Reference: ChEMBL document CHEMBL1811781, “Arthrinins A-D: novel diterpenoids and further constituents from the sponge derived fungus Arthrinium sp” (Bioorg Med Chem, 2011)
Values belong to the molecule of their own block, whether it stands above or below them. Calls of active or inactive are those of the source. No cut-off for these calls is given here.

What was measured:
HUVEC = assay: Inhibition of VEGF-A induced HUVEC cell sprouting after 24 hrs by angiogenesis assay; format: functional, cell-based; details: Homo sapiens
Outline: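 HUVEC spheroids (500 cells, formed overnight in hanging drops) embedded in collagen gel. Compound plus VEGF-A (25 ng/mL final) added after 30 min; 37 °C for 24 h, then paraformaldehyde fixation. Mean cumulative sprout length of 10 random spheroids per point; seven concentrations, 10 µM to 10 nM, in singlicate for IC50.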

A2780 [1] = assay: Antiproliferative activity against human cisplatin resistant A2780 cells after 24 hrs by MTT assay; format: functional, cell-based
Outline: (§1)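 Microplate MTT proliferation read-out, scored against untreated controls; each experiment run in triplicate.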

[2] = biological target: Dual specificity mitogen-activated protein kinase kinase 1 (Homo sapiens, UniProt Q02750); assay: Inhibition of wild type MEK1 assessed as 33Pi incorporation after 60 mins by scintillation counting
Outline: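 ERK2-KR is the substrate for wild-type MEK1 in 70 mM HEPES-NaOH pH 7.5 containing 3 mM MgCl2, 3 mM MnCl2, orthovanadate, 1.2 mM DTT, PEG and 1 µM [γ-33P]-ATP. Reaction runs 60 min at 30 °C and is stopped with 2% H3PO4; incorporated 33Pi is counted after washing. IC50 comes from 10 concentrations tested once each.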

[3] = biological target: Serine/threonine-protein kinase PLK1 (Homo sapiens, UniProt P53350); assay: Inhibition of recombinant PLK1 assessed as 33Pi incorporation after 60 mins by scintillation counting
Outline: (§2)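 Kinase reaction uses RBER-CHKtide as substrate in HEPES-NaOH pH 7.5 (70 mM) with 3 mM each MgCl2 and MnCl2, orthovanadate, 1.2 mM DTT, PEG and 1 µM [γ-33P]-ATP. Run at 30 °C for 60 min, quenched in 2% H3PO4, saline-washed, scintillation-counted. Residual activity at 10 concentrations (singlicate) gives IC50.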

K562 [4] = assay: Antiproliferative activity against human K562 cells up to 365 uM after 24 hrs by MTT assay; format: functional, cell-based
[5] = biological target: NUAK family SNF1-like kinase 1 (Homo sapiens, UniProt O60285); assay: (§3) Inhibition of recombinant ARK5 assessed as 33Pi incorporation after 60 mins by scintillation counting; outline: as §2
[6] = biological target: Proto-oncogene tyrosine-protein kinase Src (Homo sapiens, UniProt P12931); assay: Inhibition of recombinant SRC assessed as 33Pi incorporation after 60 mins by scintillation counting
Outline: (§4)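 Tyrosine kinases assayed on poly(Glu,Tyr) in 70 mM HEPES-NaOH pH 7.5, 3 mM MgCl2, 3 mM MnCl2, orthovanadate, 1.2 mM DTT, PEG, 1 µM [γ-33P]-ATP; 30 °C for 60 min, then 2% H3PO4 stop, saline wash, 33Pi scintillation. IC50 derived from residual activity at 10 concentrations in singlicate.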

[7] = biological target: Serine/threonine-protein kinase pim-1 (Homo sapiens, UniProt P11309); assay: Inhibition of recombinant PIM1 assessed as 33Pi incorporation after 60 mins by scintillation counting
Outline: (§5)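 Recombinant kinase with GSK3(14-27) substrate in 70 mM HEPES-NaOH pH 7.5, 3 mM MgCl2, 3 mM MnCl2, Na-orthovanadate, 1.2 mM DTT, PEG, 1 µM [γ-33P]-ATP. Incubated 30 °C, 60 min, stopped with 2% H3PO4, washed with 0.9% NaCl, 33Pi counted. IC50 from residual activity over 10 concentrations in singlicate.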

[8] = biological target: ALK tyrosine kinase receptor (Homo sapiens, UniProt Q9UM73); assay: Inhibition of recombinant ALK assessed as 33Pi incorporation after 60 mins by scintillation counting; outline: as §4
[9] = biological target: Serine/threonine-protein kinase Nek6 (Homo sapiens, UniProt Q9HC98); assay: Inhibition of recombinant NEK6 assessed as 33Pi incorporation after 60 mins by scintillation counting; outline: as §5
[10] = biological target: RAC-alpha serine/threonine-protein kinase (Homo sapiens, UniProt P31749); assay: Inhibition of recombinant AKT1 assessed as 33Pi incorporation after 60 mins by scintillation counting; outline: as §5
Aurora kinase B = Aurora kinase B (Homo sapiens, UniProt Q96GD4); assay: Inhibition of recombinant Aurora-b assessed as 33Pi incorporation after 60 mins by scintillation counting
Outline: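 Substrate tetra(LRRWSLG) with recombinant Aurora-B. Buffer is 70 mM HEPES-NaOH pH 7.5, 3 mM MgCl2, 3 mM MnCl2, orthovanadate, 1.2 mM DTT, PEG, with 1 µM [γ-33P]-ATP. After 60 min at 30 °C, 2% H3PO4 stop, NaCl washes, 33Pi counted. IC50 fitted from 10 singlicate concentrations.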

L5178Y = assay: Antiproliferative activity against mouse L5178Y cells after 24 hrs by MTT assay; format: functional, cell-based; outline: as §1
[11] = biological target: Vascular endothelial growth factor receptor 2 (Homo sapiens, UniProt P35968); assay: Inhibition of recombinant VEGF-R2 assessed as 33Pi incorporation after 60 mins by scintillation counting; outline: as §4
[12] = biological target: Insulin-like growth factor 1 receptor (Homo sapiens, UniProt P08069); assay: Inhibition of recombinant IGF1-R assessed as 33Pi incorporation after 60 mins by scintillation counting; outline: as §4
[13] = biological target: Tyrosine-protein kinase receptor UFO (Homo sapiens, UniProt P30530); assay: (§6) Inhibition of recombinant AXL assessed as 33Pi incorporation after 60 mins by scintillation counting; outline: as §4
[14] = biological target: Serine/threonine-protein kinase N1 (Homo sapiens, UniProt Q16512); assay: Inhibition of recombinant PRK1 assessed as 33Pi incorporation after 60 mins by scintillation counting; outline: as §2
[15] = biological target: Hepatocyte growth factor receptor (Homo sapiens, UniProt P08581); assay: Inhibition of wild type MET assessed as 33Pi incorporation after 60 mins by scintillation counting
Outline: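 Wild-type MET phosphorylates poly(Ala,Glu,Lys,Tyr) in HEPES-NaOH pH 7.5 (70 mM) with 3 mM MgCl2, 3 mM MnCl2, orthovanadate, 1.2 mM DTT, PEG, 1 µM [γ-33P]-ATP, at 30 °C for 60 min. Stop with 2% H3PO4, wash, scintillation count. IC50 from residual activity at 10 singlicate concentrations.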

[16] = biological target: Serine/threonine-protein kinase Nek2 (Homo sapiens, UniProt P51955); assay: (§7) Inhibition of recombinant NEK2 assessed as 33Pi incorporation after 60 mins by scintillation counting
Outline: (§8)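 NEK2 reaction on RB-CTF substrate. Contains 70 mM HEPES-NaOH pH 7.5, 3 mM MgCl2/MnCl2, orthovanadate, 1.2 mM DTT, PEG and 1 µM [γ-33P]-ATP. Incubation is 30 °C, 60 min, followed by 2% H3PO4 stop, 0.9% NaCl washes and 33Pi scintillation counting. IC50 from 10 concentrations in singlicate.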

A2780 [17] = assay: Antiproliferative activity against human A2780 cells after 24 hrs by MTT assay; format: functional, cell-based; outline: as §1
Focal adhesion kinase 1 = Focal adhesion kinase 1 (Homo sapiens, UniProt Q05397); assay: Inhibition of recombinant FAK assessed as 33Pi incorporation after 60 mins by scintillation counting; outline: as §4
K562 [18] = assay: Antiproliferative activity against human K562 cells after 24 hrs by MTT assay; format: functional, cell-based; outline: as §1
[19] = biological target: NUAK family SNF1-like kinase 1 (Homo sapiens) (UniProt O60285); assay: as §3; outline: as §2
[20] = biological target: Tyrosine-protein kinase receptor UFO (Homo sapiens) (UniProt P30530); assay: as §6; outline: as §4
[21] = biological target: Serine/threonine-protein kinase Nek2 (Homo sapiens) (UniProt P51955); assay: as §7; outline: as §8
[22] = Homo sapiens, A2780, 24 h, read-out: IC50
[23] = Mus musculus, L5178Y, 24 h, read-out: IC50
[24] = Homo sapiens, K562, 24 h, read-out: IC50

Aurora kinase B, sequence (Q96GD4 whole entry): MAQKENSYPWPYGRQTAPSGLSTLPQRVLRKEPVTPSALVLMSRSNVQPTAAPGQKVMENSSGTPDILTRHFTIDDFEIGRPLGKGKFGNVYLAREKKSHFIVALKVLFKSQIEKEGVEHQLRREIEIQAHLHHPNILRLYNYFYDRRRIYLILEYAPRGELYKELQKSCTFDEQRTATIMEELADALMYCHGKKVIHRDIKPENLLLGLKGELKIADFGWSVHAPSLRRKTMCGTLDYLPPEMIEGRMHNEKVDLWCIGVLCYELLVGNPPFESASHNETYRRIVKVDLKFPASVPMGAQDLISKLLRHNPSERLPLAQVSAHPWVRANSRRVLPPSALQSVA
Proto-oncogene tyrosine-protein kinase Src, sequence (P12931 2-536 limits assumed): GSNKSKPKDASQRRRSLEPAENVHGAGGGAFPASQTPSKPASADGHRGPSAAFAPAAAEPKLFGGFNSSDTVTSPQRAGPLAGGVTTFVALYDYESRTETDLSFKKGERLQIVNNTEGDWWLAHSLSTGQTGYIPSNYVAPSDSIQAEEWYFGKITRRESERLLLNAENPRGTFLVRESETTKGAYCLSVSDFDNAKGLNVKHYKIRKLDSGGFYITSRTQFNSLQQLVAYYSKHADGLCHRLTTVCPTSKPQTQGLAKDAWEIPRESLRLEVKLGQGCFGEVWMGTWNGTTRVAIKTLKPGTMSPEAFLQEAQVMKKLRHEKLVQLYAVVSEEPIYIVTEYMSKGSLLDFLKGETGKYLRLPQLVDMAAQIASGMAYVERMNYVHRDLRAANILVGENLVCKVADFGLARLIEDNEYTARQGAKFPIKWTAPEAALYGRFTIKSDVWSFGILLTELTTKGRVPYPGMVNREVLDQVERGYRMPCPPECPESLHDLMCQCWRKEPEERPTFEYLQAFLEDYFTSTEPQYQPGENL
RAC-alpha serine/threonine-protein kinase, sequence (P31749 whole entry): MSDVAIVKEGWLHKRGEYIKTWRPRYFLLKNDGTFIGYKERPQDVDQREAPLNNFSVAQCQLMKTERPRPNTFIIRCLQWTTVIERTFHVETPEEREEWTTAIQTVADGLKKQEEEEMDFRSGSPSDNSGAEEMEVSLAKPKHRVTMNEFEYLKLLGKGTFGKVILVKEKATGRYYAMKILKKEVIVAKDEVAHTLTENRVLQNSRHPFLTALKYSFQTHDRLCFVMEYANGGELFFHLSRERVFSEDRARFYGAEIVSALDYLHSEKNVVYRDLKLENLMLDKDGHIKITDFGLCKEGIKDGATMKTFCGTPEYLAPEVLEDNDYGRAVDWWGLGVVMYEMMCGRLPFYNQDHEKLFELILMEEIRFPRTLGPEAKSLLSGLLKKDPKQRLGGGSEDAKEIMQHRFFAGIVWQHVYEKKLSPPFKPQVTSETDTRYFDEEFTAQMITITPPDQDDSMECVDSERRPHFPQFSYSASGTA
Serine/threonine-protein kinase Nek6, sequence (Q9HC98 whole entry): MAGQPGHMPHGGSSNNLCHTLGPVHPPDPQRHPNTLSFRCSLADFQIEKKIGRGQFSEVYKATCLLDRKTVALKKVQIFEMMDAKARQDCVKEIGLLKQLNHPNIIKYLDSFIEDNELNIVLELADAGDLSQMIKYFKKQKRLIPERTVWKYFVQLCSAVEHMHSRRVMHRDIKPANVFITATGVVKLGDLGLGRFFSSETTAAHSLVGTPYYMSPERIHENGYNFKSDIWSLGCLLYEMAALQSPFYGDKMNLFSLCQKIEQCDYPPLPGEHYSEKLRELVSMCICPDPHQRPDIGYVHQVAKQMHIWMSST
Dual specificity mitogen-activated protein kinase kinase 1, sequence (Q02750 whole entry): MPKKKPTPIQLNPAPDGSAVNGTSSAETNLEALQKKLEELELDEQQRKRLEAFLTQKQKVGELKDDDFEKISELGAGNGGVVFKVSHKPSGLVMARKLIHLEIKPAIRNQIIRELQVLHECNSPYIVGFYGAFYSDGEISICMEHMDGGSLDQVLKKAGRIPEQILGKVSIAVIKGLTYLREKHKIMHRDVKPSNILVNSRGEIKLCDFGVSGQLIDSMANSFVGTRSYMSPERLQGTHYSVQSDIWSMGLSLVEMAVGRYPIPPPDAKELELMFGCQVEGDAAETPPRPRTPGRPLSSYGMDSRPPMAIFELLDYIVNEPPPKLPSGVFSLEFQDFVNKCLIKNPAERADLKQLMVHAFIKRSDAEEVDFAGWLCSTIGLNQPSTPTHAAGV
Hepatocyte growth factor receptor, sequence (P08581 whole entry): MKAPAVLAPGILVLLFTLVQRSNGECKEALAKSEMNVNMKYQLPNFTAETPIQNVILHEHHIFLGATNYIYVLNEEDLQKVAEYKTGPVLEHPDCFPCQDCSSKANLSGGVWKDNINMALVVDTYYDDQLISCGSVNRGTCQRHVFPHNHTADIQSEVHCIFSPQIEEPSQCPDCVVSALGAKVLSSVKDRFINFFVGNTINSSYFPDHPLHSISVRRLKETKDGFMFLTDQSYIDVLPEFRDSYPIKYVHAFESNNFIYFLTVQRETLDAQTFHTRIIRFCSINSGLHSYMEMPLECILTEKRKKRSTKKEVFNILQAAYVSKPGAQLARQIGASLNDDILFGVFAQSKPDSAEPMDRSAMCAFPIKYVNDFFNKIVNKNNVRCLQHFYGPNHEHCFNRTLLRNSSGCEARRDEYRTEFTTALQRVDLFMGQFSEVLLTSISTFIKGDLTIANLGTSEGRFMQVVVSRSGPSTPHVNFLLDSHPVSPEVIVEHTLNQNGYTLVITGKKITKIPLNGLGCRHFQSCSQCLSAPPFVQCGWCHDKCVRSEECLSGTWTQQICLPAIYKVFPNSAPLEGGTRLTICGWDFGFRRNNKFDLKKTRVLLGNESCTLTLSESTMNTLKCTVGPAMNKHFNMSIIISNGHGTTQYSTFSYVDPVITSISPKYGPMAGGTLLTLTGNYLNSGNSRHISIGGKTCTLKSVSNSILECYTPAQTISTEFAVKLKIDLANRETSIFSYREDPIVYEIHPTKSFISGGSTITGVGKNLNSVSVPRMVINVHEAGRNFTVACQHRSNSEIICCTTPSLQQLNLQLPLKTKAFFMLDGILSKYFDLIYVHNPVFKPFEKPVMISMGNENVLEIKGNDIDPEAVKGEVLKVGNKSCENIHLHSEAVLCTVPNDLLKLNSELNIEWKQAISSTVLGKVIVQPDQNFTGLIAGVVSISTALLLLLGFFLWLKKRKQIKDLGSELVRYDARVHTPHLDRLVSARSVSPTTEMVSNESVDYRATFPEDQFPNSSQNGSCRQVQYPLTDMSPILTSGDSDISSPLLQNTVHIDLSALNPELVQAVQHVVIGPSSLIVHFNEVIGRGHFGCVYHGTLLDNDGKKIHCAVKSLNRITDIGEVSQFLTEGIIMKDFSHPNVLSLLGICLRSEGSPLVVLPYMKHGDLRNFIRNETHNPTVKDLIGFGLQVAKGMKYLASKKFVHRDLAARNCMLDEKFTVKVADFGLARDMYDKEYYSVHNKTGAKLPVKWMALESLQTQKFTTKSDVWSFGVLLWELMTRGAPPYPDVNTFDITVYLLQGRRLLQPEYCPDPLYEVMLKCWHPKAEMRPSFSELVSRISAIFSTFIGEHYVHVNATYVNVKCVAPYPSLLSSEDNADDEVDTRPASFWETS
Vascular endothelial growth factor receptor 2, sequence (P35968 whole entry): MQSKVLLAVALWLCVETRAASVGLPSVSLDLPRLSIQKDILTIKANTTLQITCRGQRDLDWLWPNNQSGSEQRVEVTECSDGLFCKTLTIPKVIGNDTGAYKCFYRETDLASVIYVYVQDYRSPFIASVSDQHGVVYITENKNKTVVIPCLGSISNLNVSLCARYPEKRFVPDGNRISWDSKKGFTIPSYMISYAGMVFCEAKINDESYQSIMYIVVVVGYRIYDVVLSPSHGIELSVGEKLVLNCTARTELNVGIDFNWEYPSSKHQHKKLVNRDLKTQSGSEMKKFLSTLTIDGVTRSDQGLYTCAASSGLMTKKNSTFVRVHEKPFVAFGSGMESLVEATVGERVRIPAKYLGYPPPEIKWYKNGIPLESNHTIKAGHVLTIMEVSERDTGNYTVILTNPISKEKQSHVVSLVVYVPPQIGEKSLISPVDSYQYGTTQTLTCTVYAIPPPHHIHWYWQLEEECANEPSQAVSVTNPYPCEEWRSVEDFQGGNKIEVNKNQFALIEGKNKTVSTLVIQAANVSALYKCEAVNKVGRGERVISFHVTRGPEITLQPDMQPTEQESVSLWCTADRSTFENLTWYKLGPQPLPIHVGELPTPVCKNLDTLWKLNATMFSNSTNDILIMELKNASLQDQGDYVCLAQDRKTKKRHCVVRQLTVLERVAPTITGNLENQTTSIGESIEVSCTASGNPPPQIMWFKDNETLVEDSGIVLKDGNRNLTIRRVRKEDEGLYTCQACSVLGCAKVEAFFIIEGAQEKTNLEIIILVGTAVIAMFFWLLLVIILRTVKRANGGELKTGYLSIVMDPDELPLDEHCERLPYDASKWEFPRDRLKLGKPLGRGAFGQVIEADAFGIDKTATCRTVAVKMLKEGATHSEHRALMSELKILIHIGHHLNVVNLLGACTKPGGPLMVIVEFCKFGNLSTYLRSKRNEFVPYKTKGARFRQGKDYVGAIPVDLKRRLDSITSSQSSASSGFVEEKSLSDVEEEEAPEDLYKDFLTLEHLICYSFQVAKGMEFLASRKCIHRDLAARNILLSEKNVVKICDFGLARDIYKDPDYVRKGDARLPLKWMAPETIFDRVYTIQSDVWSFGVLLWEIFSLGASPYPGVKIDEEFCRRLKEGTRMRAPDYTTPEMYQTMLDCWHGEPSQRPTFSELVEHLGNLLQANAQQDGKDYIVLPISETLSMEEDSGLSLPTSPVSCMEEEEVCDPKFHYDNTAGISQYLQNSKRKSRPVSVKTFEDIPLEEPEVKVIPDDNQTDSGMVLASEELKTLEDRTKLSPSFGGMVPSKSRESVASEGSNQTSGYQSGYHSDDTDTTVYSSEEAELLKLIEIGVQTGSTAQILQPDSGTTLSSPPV

IC50 (A2780 [1]; a2780): Not Active
IC50 (K562 [18]; k562): Not Active
IC50 (A2780 [17]; a2780): Not Active
Compound: C=Cc1c(C)cc(O)c2c1[C@H](O)[C@@H](O)[C@H]1[C@]23C[C@H]3CC[C@@]1(C)C(=O)OC [ARTHRININ D]
IC50 (L5178Y; l5178y): Not Active

IC50 (A2780 [1]; [22]): 155 µM
inhibition [2]: inactive
inhibition [3]: inactive
inhibition [19]: inactive
inhibition [6]: inactive
inhibition [7]: inactive
IC50 (K562 [18]; [24]): 42 µM
inhibition [8]: inactive
inhibition [9]: inactive
inhibition [10]: inactive
inhibition (Aurora kinase B): inactive
inhibition [11]: inactive
inhibition [12]: inactive
inhibition [20]: inactive
inhibition [14]: inactive
inhibition [15]: inactive
inhibition [21]: inactive
IC50 (A2780 [17]; [22]): 28.2 µM
inhibition (Focal adhesion kinase 1): inactive
Compound: C=C[C@@]1(C)C=C2C(=O)C(O)=C3[C@](C)(C(=O)O)CC[C@@H]4C[C@]34[C@]2(O)C(=O)C1 [MYROCIN A]
IC50 (HUVEC): 3.7 µM
IC50 (L5178Y; [23]): 2.74 µM

IC50 (A2780 [1]; [22]): 66 µM
inhibition [2]: inactive
inhibition [3]: inactive
inhibition [19]: inactive
inhibition [6]: inactive
inhibition [7]: inactive
IC50 (K562 [18]; [24]): 50.3 µM
inhibition [8]: inactive
inhibition [9]: inactive
inhibition [10]: inactive
inhibition (Aurora kinase B): inactive
inhibition [11]: inactive
inhibition [12]: inactive
inhibition [20]: inactive
inhibition [14]: inactive
inhibition [15]: inactive
inhibition [21]: inactive
IC50 (A2780 [17]; [22]): 41.3 µM
inhibition (Focal adhesion kinase 1): inactive
Compound: C=C[C@]1(C)C=C2[C@@H](O)[C@@H]3OC(=O)[C@@]4(C)CC[C@H]5C[C@]5([C@@H]34)[C@@]2(O)C(=O)C1 [MYROCIN D]
IC50 (HUVEC): 2.6 µM
IC50 (L5178Y; [23]): 2.05 µM

IC50 (A2780 [1]; [22]): 74 µM
IC50 [2]: > 100 µM
IC50 [3]: 75.7 µM
IC50 [5]: 33 µM
IC50 [6]: 35 µM
IC50 [7]: 0.3 µM
IC50 (K562 [18]; [24]): 254 µM
IC50 [8]: 41.3 µM
IC50 [9]: > 100 µM
IC50 [10]: > 100 µM
IC50 (Aurora kinase B): 3 µM
IC50 [11]: 11.7 µM
IC50 [12]: 33.3 µM
IC50 [13]: > 100 µM
IC50 [14]: 54.9 µM
IC50 [15]: > 100 µM
IC50 [16]: > 100 µM
IC50 (A2780 [17]; [22]): 68.2 µM
IC50 (Focal adhesion kinase 1): > 100 µM
Compound: Cc1cc(O)cc2oc3cc(O)cc(O)c3c(=O)c12 [NORLICHEXANTHONE]
IC50 (L5178Y; [23]): 1.16 µM

Second part, the molecule before the results:

Compound: Cc1c(O)c(O)cc2oc3cc(O)cc(O)c3c(=O)c12 [ANOMALIN A]
IC50 (HUVEC): 1.8 µM
IC50 (A2780 [1]; [22]): 26 µM
IC50 [2]: > 100 µM
IC50 [3]: 8.8 µM
IC50 (K562 [4]): Not Active
IC50 [5]: 15.6 µM
IC50 [6]: 12.9 µM
IC50 [7]: 0.3 µM
IC50 [8]: 1.1 µM
IC50 [9]: 67.8 µM
IC50 [10]: > 100 µM
IC50 (Aurora kinase B): 0.5 µM
IC50 (L5178Y; [23]): 0.4 µM
IC50 [11]: 0.8 µM
IC50 [12]: 8.6 µM
IC50 [13]: 6.6 µM
IC50 [14]: 45.3 µM
IC50 [15]: 4.4 µM
IC50 [16]: 83.9 µM
IC50 (A2780 [17]; [22]): 4.34 µM
IC50 (Focal adhesion kinase 1): 15.2 µM

Compound: C=Cc1c(C)cc(O)c2c1[C@H](O)[C@H]1OC(=O)[C@]3(C)CC[C@@H]4C[C@@]24[C@H]13 [ARTHRININ A]
IC50 (A2780 [1]; a2780): Not Active
IC50 (K562 [18]; k562): Not Active
IC50 (L5178Y; l5178y): Not Active
IC50 (A2780 [17]; a2780): Not Active

Compound: C=Cc1c(C)cc2c(c1O)[C@]13C[C@H]1CC[C@@]1(C)C(=O)O[C@H]([C@H]2O)[C@@H]31 [ARTHRININ B]
IC50 (A2780 [1]; a2780): Not Active
IC50 (K562 [18]; k562): Not Active
IC50 (L5178Y; l5178y): Not Active
IC50 (A2780 [17]; a2780): Not Active

Compound: Cc1cc(O)c2c(c1)[C@H](O)[C@H]1OC(=O)[C@]3(C)CC[C@@H]4C[C@@]24[C@H]13 [ARTHRININ C]
IC50 (A2780 [1]; a2780): Not Active
IC50 (K562 [18]; k562): Not Active
IC50 (L5178Y; l5178y): Not Active
IC50 (A2780 [17]; a2780): Not Active

Compound: C/C=C1\NC(=O)[C@H](Cc2ccccc2)NC(=O)[C@@H](C(C)C)NC(=O)[C@@H]([C@H](C)CC)NC(=O)[C@H](NC(=O)[C@H](NC(=O)[C@H](CCCN)NC(=O)[C@H]2CCCN2C(=O)[C@H](NC(=O)[C@@H](NC(=O)[C@@H](NC(=O)[C@H](NC(=O)CCCC(C)C)C(C)C)[C@@H](C)O)C(C)C)C(C)C)[C@H](C)CC)[C@H](C)OC(=O)[C@H](C(C)C)NC1=O [KAHALALIDE F]
IC50 (L5178Y; [23]): 4.3 µM

Compound: CCN(CC)CCNC(=O)c1c(C)[nH]c(/C=C2\C(=O)Nc3ccc(F)cc32)c1C [SUNITINIB]
IC50 (HUVEC): 0.12 µM
